47 molecules from ChEMBL document CHEMBL2331513, “Trisubstituted Sulfonamides: a New Chemotype for Development of Potent and Selective CB2 Receptor Inverse Agonists” (ACS Med Chem Lett, 2013) can be followed below.

The structures appear in SMILES notation. The source made the active and inactive calls. The calls are words filed in the database; no cut-off is given here.

Data set [1] deals with T1, Cannabinoid receptor 2 (Homo sapiens, UniProt P34972). In words: Displacement of [3H]CP-55940 from human CB2 receptor expressed in CHO cell membranes after 1 hr by scintillation counting analysis.
In a further data set the target is Cannabinoid receptor 1 (Homo sapiens, UniProt P21554). In words: biochemical. It is filed as cell-based, CHO.
The species named for a further data set is Homo sapiens. In words: Selectivity ratio of Ki for human CB1 receptor to Ki for human CB2 receptor. A digest of the protocol:
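Ki at CB1 and CB2 each determined by [3H]CP-55,940 competition binding; selectivity index computed as Ki(CB1)/Ki(CB2).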

Data set [2] has as its target T1, Cannabinoid receptor 2. In words: Inverse agonist activity at human CB2 receptor expressed in CHO cell membranes assessed as inhibition of forskolin-stimulated cAMP production after 45 mins by TR-FRET assay. Type of data set: functional, cell-based. A digest of the protocol: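 Functional cAMP readout by LANCE signal in CHO cells stably transfected with human CB2, tested across a concentration range; EC50 from concentration–response; means ± SEM of one representative experiment of two or more, run in duplicate or triplicate.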
(Changes in cAMP serve as a functional read-out for many G protein-coupled receptors.)

Data set [3] can be described thus: Inhibition of RANKL/MCSF-induced osteoclastogenesis in C57BL/6 mouse BM-MNC at 1 uM after 7 days by TRAP staining-based inverted microscopic analysis relative to control. Type of data set: functional. Further details: scale not given: the % may be the effect or the level left. A digest of the protocol:
(§1)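 Osteoclast formation assay using mouse bone marrow mononuclear cells stimulated with mouse RANKL plus M-CSF. Compounds were tested at 0.1, 1 and 5 μM, and inhibition was calculated relative to vehicle control. All experiments were run in triplicate and reported as mean ± standard deviation.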

Data set [4] in a line: Inhibition of RANKL/MCSF-induced osteoclastogenesis in C57BL/6 mouse BM-MNC at 0.1 uM after 7 days by TRAP staining-based inverted microscopic analysis relative to control. Type of data set: functional. Further details: scale not given: the % may be the effect or the level left. Summed up:
as §1

Data set [5] is described as follows: Inhibition of RANKL/MCSF-induced osteoclastogenesis in C57BL/6 mouse BM-MNC at 5 uM after 7 days by TRAP staining-based inverted microscopic analysis relative to control. It is filed as functional. The arrangement: scale not given: the % may be the effect or the level left. Summed up: as §1
The next data set has as its system PBMC. Briefly: Cytotoxicity against human PBMC at 5 uM after 72 hrs by trypan blue assay. It is filed as cell-based.
The species entered for the next data set is Mus musculus. Briefly: Inhibition of RANKL/MCSF-induced osteoclastogenesis in C57BL/6 mouse BM-MNC after 7 days by TRAP staining-based inverted microscopic analysis. Type of data set: functional. A digest of the protocol: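 Mouse bone marrow mononuclear cells driven to osteoclasts with mouse RANKL plus M-CSF, compound or vehicle control added; osteoclast formation scored; triplicate, means ± SD.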

Data set [6] addresses T1, Cannabinoid receptor 2. In words: Binding affinity to CB2 receptor (unknown origin). A digest of the protocol:
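Radioligand competition binding at CB2 using [3H]CP-55,940 as the labelled ligand; Ki derived from displacement; means ± SEM of at least three experiments, each run in duplicate.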

T1 sequence (P34972 whole entry): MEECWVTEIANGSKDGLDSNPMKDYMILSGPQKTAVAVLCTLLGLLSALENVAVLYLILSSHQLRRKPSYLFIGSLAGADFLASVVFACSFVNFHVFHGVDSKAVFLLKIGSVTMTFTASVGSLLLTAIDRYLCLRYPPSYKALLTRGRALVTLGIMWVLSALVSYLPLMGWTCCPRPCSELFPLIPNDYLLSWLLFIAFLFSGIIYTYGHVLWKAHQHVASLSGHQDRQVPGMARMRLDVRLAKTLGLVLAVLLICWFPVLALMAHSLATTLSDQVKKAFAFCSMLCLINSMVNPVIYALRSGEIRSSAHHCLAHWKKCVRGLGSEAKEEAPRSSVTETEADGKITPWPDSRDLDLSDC
Sequence of Cannabinoid receptor 1 (P21554 whole entry): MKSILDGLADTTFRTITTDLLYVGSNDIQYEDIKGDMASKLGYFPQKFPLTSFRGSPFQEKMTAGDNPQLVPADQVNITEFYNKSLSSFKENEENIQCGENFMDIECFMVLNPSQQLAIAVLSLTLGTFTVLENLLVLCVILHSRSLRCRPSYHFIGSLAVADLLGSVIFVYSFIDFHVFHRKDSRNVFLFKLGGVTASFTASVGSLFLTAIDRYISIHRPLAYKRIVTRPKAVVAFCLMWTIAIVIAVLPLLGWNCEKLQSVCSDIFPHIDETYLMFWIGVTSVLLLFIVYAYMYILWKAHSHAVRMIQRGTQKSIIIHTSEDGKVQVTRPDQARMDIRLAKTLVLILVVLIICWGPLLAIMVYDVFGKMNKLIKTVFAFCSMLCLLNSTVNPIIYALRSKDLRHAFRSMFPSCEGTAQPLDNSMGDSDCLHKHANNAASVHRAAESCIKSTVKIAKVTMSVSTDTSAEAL

`CCCc1ccc(CN(Cc2ccccc2)S(=O)(=O)c2ccc(C)cc2)cc1`: the Ki (usually the dissociation constant of the complex between target and ligand, obtained from inhibition or displacement) on Cannabinoid receptor 2 [1] was 130 nM.
`CCN(CC)c1ccc(CN(CC2CCCCC2)S(=O)(=O)c2ccc(C)cc2)cc1`: the inhibitory constant (Ki) worked out at 34 nM on Cannabinoid receptor 2 [1] and 560 nM on Cannabinoid receptor 1. Further, in the data set filed under Homo sapiens, the Ratio Ki came to 16.
In the case of `Cc1ccc(S(=O)(=O)N(Cc2ccccc2)Cc2ccc(N3CCCCC3)cc2)cc1`, the Ki at Cannabinoid receptor 2 [1] turned out to be 44 nM; at Cannabinoid receptor 1, 1300 nM. For the same molecule, the Ratio Ki in the data set listed under Homo sapiens worked out at 28.
Take `CCN(CC)c1ccc(CN(C2CCCCC2)S(=O)(=O)c2ccc(OC)cc2)cc1`: the results for the Ki on Cannabinoid receptor 2 [1] and on Cannabinoid receptor 1 were 75 nM and 660 nM, respectively. The Ratio Ki in the data set filed under Homo sapiens stood at 9.
`C=CCN(Cc1ccc(N(CC)CC)cc1)S(=O)(=O)c1ccc(C)cc1`: the Ki on Cannabinoid receptor 2 [1] was 66 nM; at Cannabinoid receptor 1, 1250 nM. Moreover, the Ratio Ki in the data set listed under Homo sapiens was 19.
`CCN(CC)c1ccc(CN(Cc2ccc(Cl)c(Cl)c2)S(=O)(=O)c2ccc(C)cc2)cc1` registered an inhibition constant Ki at Cannabinoid receptor 2 [1] of 390 nM.
Consider `CCOc1ccc(CN(Cc2ccccc2)S(=O)(=O)c2ccc(C)cc2)cc1`, for which the Ki at Cannabinoid receptor 2 [1] came out at 230 nM.
Regarding `CCN(CC)c1ccc(CN(C2CCCCC2)S(=O)(=O)c2ccc(C)cc2)cc1`, the inhibition constant (Ki) at Cannabinoid receptor 2 [1] is 18 nM; on Cannabinoid receptor 1 it was 210 nM. Further, the Ratio Ki in the data set listed under Homo sapiens is 12.
For the molecule `C=CCc1ccc(CN(Cc2ccccc2)S(=O)(=O)c2ccc(C)cc2)cc1`, the Ki on Cannabinoid receptor 2 [1] was found to be 130 nM.
Turning to `COc1ccc(S(=O)(=O)N(Cc2ccc(N3CCCCC3)cc2)c2ccccc2)cc1`, the concentration for a half-maximal effect (EC50) (in general, the concentration that produces a half-maximal response) at Cannabinoid receptor 2 [2] was determined as 49 nM. The Ki was 32 nM on Cannabinoid receptor 2 [1] and 590 nM on Cannabinoid receptor 1. The Ratio Ki in the data set filed under Homo sapiens stood at 18.
For the molecule `CCN(CC)c1ccc(CN(Cc2ccccc2)S(=O)(=O)Cc2ccccc2)cc1`, on Cannabinoid receptor 2 [1], the inhibition constant (Ki) was determined as 262 nM.
In the case of `O=S(=O)(c1ccc(Cl)cc1)N(Cc1ccc(N2CCCCC2)cc1)c1ccccc1`, the affinity at Cannabinoid receptor 2 [1] corresponds to a Ki of 140 nM.
For the molecule `CCN(CC)c1ccc(CN(c2ncc(C)s2)S(=O)(=O)c2ccc(C)cc2)cc1`, the inhibitory constant (Ki) was determined as 14 nM at Cannabinoid receptor 2 [1] and 340 nM on Cannabinoid receptor 1. Further, the Ratio Ki in the data set listed under Homo sapiens was 24.
Turning to `Cc1ccc(S(=O)(=O)N(Cc2ccccc2)Cc2ccc(N(C)C)cc2)cc1`, the Ki on Cannabinoid receptor 2 [1] was found to be 680 nM.
In the case of `CCN(CC)c1ccc(CN(C2CCCC2)S(=O)(=O)c2ccc(C)cc2)cc1`, the inhibition constant (Ki) amounted to 36 nM on Cannabinoid receptor 2 [1] and 500 nM at Cannabinoid receptor 1. Also, in the data set listed under Homo sapiens, the Ratio Ki was determined as 14.
`CCN(CC)c1ccc(CN(Cc2ccccc2)S(=O)(=O)c2ccccc2)cc1` registered a Ki at Cannabinoid receptor 2 [1] of 170 nM.
Turning to `CCN(CC)c1ccc(CN(Cc2ccc(Cl)cc2)S(=O)(=O)c2ccc(C)cc2)cc1`, the Ki at Cannabinoid receptor 2 [1] came to 210 nM.
For the molecule `CCN(CC)c1ccc(CN(c2ccccc2)S(=O)(=O)c2ccc(C)cc2)cc1`, the EC50 at Cannabinoid receptor 2 [2] was determined as 8.2 nM. In addition, the Activity in [3] is reported as 83%; in [4], 55%; in data set [5], 99.7%; in the data set with PBMC it was “Non-toxic”. Moreover, the inhibition constant Ki on Cannabinoid receptor 2 [1] was found to be 5.5 nM; on Cannabinoid receptor 1 it was 81 nM. Moreover, in the data set filed under Homo sapiens, the Ratio Ki came to 15.
Turning to `Cc1ccc(S(=O)(=O)N(Cc2ccccc2)Cc2ccc(OC(C)C)cc2)cc1`, on Cannabinoid receptor 2 [1], the Ki came out at 174 nM.
Take `Cc1ccc(S(=O)(=O)N(Cc2ccc(N3CCCCC3)cc2)c2ccccc2)cc1`: the inhibitory constant (Ki) on Cannabinoid receptor 2 [1] was 310 nM.
`CCN(CC)c1ccc(CN(Cc2ccccc2)S(=O)(=O)c2ccc(C)cc2)cc1`: the Ki on Cannabinoid receptor 2 [1] is 53 nM; on Cannabinoid receptor 1, 2300 nM. Moreover, the Ratio Ki in the data set listed under Homo sapiens was determined as 43.
On to `CCN(CC)c1ccc(CN(Cc2ccccc2)S(=O)(=O)c2ccc(OC)cc2)cc1`, for which the values for the Ki at Cannabinoid receptor 2 [1] and at Cannabinoid receptor 1 were 46 nM and 690 nM, respectively. In the data set listed under Homo sapiens, the Ratio Ki was determined as 15.
As to `CCN(CC)c1ccc(CN(Cc2ccc(F)cc2)S(=O)(=O)c2ccc(C)cc2)cc1`, the inhibition constant (Ki) on Cannabinoid receptor 2 [1] was 120 nM; on Cannabinoid receptor 1 it was 2250 nM. The Ratio Ki in the data set filed under Homo sapiens was found to be 20.
In the case of `CCN(CC)c1ccc(CNS(=O)(=O)c2ccc(C)cc2)cc1`, the Ki at Cannabinoid receptor 2 [1] came out at 3600 nM.
On to `CCN(CC)c1ccc(CN(Cc2ccco2)S(=O)(=O)c2ccc(OC)cc2)cc1`, for which the Ki at Cannabinoid receptor 2 [1] came to 20 nM; at Cannabinoid receptor 1 it was 840 nM. For the same molecule, in the data set filed under Homo sapiens, the Ratio Ki is 42.
As to `CCN(CC)c1ccc(CN(Cc2ccccc2)S(=O)(=O)c2ccc(-c3ccccc3)cc2)cc1`, affinity on Cannabinoid receptor 2 [1] was put at a Ki of 166 nM.
Molecule `Cc1ccc(S(=O)(=O)N(Cc2ccccc2)Cc2ccc(N(CCCl)CCCl)cc2)cc1` had a Ki on Cannabinoid receptor 2 [1] of 166 nM.
`CCN(CC)c1ccc(CN(Cc2ccccc2)S(=O)(=O)c2ccc3ccccc3c2)cc1` returned an inhibitory constant (Ki) at Cannabinoid receptor 2 [1] of 190 nM.
Take `CCN(CC)c1ccc(CN(c2ccccc2)S(=O)(=O)c2ccc(C(C)C)cc2)cc1`: the figures for the inhibitory constant (Ki) at Cannabinoid receptor 2 [1] and at Cannabinoid receptor 1 were 30 nM and 2000 nM, respectively. Also, the Ratio Ki in the data set listed under Homo sapiens was determined as 66.
On to `CCN(CC)c1ccc(CN(c2ccccc2)S(=O)(=O)c2ccc(OC)cc2)cc1`, for which, at Cannabinoid receptor 2 [2], the EC50 was 2.5 nM. Moreover, the Ki on Cannabinoid receptor 2 [1] was 5.4 nM; at Cannabinoid receptor 1, 500 nM. Further, the outcome in the data set listed under Mus musculus was Active. Moreover, in the data set filed under Homo sapiens, the Ratio Ki was determined as 92.
Take `CCN(CC)c1ccc(CN(Cc2ccco2)S(=O)(=O)c2ccc(C(C)C)cc2)cc1`: the Ki amounted to 31 nM on Cannabinoid receptor 2 [1] and 1300 nM on Cannabinoid receptor 1. Moreover, in the data set filed under Homo sapiens, the Ratio Ki turned out to be 42.
For `Cc1ccc(S(=O)(=O)N(CCc2ccccc2)Cc2ccccc2)cc1`, on Cannabinoid receptor 2 [6], the affinity, expressed as Ki, was 750 nM.
With `CCN(CC)c1ccc(CN(C2CCCCC2)S(=O)(=O)c2ccc(C(C)C)cc2)cc1`, the results for the inhibition constant Ki at Cannabinoid receptor 2 [1] and on Cannabinoid receptor 1 were 55 nM and 1400 nM, respectively. In addition, the Ratio Ki in the data set filed under Homo sapiens amounted to 25.
In turn, `Cc1ccc(S(=O)(=O)N(Cc2ccccc2)Cc2ccc(C(C)C)cc2)cc1` gave an inhibition constant Ki on Cannabinoid receptor 2 [1] of 230 nM.
Consider `CCN(CC)c1ccc(CN(c2ncc(C)s2)S(=O)(=O)c2ccc(OC)cc2)cc1`, for which the half-maximal effective concentration (EC50) on Cannabinoid receptor 2 [2] was 73 nM. Also, the Ki at Cannabinoid receptor 2 [1] is 4 nM; on Cannabinoid receptor 1 it was 600 nM. In the data set listed under Mus musculus, the result was Active. Further, in the data set listed under Homo sapiens, the Ratio Ki is 120.
In turn, `CCCCc1ccc(CN(Cc2ccccc2)S(=O)(=O)c2ccc(C)cc2)cc1` registered an inhibition constant (Ki) at Cannabinoid receptor 2 [1] of 280 nM.
Same read-out and setting: then `CCN(CC)c1ccc(CN(Cc2ccccc2)Cc2ccccc2)cc1`, with 150 nM.
For the molecule `CCN(CC)c1ccc(CN(Cc2ccccc2)S(=O)(=O)c2ccc(C(C)C)cc2)cc1`, the Ki on Cannabinoid receptor 2 [1] was found to be 71 nM; at Cannabinoid receptor 1, 520 nM. The Ratio Ki in the data set listed under Homo sapiens is 7.
The corresponding values for `CCN(CC)c1ccc(CN(Cc2ccccc2)S(=O)(=O)c2ccc(Cl)cc2)cc1` are 73 nM, 430 nM and 6.
Consider `CCN(CC)c1ccc(CN(Cc2ccco2)S(=O)(=O)c2ccc(C)cc2)cc1`, for which the inhibition constant (Ki) was determined as 9.5 nM on Cannabinoid receptor 2 [1] and 570 nM on Cannabinoid receptor 1. In the data set filed under Homo sapiens, the Ratio Ki is 60.
On Cannabinoid receptor 2 [1], `CCN(CC)c1ccc(CN(Cc2ccccc2)S(=O)(=O)c2ccc(OC(C)C)cc2)cc1` showed a Ki of 94 nM.
The same measure, in the same setting: to `CCN(CC)c1ccc(CN(CCc2ccccc2)S(=O)(=O)c2ccc(C)cc2)cc1` belongs 120 nM; to `CCN(CC)c1ccc(CN(Cc2ccccc2)S(=O)(=O)c2ccc(OC(F)(F)F)cc2)cc1`, 577 nM.
In the case of `CCN(CC)c1ccc(CN(Cc2cccs2)S(=O)(=O)c2ccc(C)cc2)cc1`, the inhibition constant (Ki) at Cannabinoid receptor 2 [1] was 14 nM; at Cannabinoid receptor 1, 610 nM. Moreover, the Ratio Ki in the data set filed under Homo sapiens is 44.
For `CCN(CC)c1ccc(CN(Cc2ccccc2)S(=O)(=O)c2ccc(F)cc2)cc1`, in that order: 102 nM, 930 nM and 9.
The molecule `CCN(CC)c1ccc(CN(Cc2ccccc2)S(=O)(=O)c2ccc(NC(C)=O)cc2)cc1` showed an inhibitory constant (Ki) at Cannabinoid receptor 2 [1] of 470 nM.
Consider `CCN(CC)c1ccc(CN(Cc2ccc(N(CC)CC)cc2)S(=O)(=O)c2ccc(C)cc2)cc1`, for which the affinity on Cannabinoid receptor 2 [1], expressed as Ki, was 540 nM.
